MrgX1 antag – blocks BAM8-22 activation of human MrgX1 receptor; Q96LB2; MRGX1-HEK293 calcium flux, Fluo-4, BAM8-22 antagonism; hits give low values; B-score at 10 µM; 310,000 tested, 1.3% active; AID 588676;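 active = calcium-response B-score plate-corrected more than 3 library SD below zero, starting fluorescence within 5 deviations, no agonist response on first addition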;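 also: peak minus trough fluorescence over baseline after final BAM8-22 challenge near maximal dose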
Target sequence (Q96LB2 whole entry, looked up): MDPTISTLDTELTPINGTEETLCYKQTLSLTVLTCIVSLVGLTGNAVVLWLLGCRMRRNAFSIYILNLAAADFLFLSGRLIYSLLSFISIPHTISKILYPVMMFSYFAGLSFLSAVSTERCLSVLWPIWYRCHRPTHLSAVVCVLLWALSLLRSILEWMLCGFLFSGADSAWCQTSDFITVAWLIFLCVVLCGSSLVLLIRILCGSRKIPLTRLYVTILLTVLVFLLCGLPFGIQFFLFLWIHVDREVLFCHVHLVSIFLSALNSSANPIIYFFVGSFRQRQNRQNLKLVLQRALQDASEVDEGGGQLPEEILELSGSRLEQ
MrgX1 allo act – human MrgX1 positive allosteric modulation, primary screen; MrgX1-HEK293, Fluo-4 calcium flux, FDSS; hits give high values; 310,000 tested, 0.63% active; AID 588675; Q96LB2; B-score at 10 µM;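 active = plate-corrected calcium response at least 3 library SD above typical, normal starting fluorescence, not activating the receptor alone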;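 also: compound read alongside a low EC10 to EC30 dose of BAM8-22 agonist; peak minus trough fluorescence over baseline measured at the second addition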
RGS4 inh – inhibitors of human RGS4; 310,000 tested, 0.45% active; HEK293 M3R/RGS4 inducible, Fluo-4 calcium flux; hits give high values; triggered by carbachol at its EC20; B-score at 10 µM; AID 463165;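 active = B-score, a plate-corrected calcium signal, over three deviations above library mean, with baseline fluorescence within five deviations of library mean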;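 also: RGS4 expression induced by doxycycline in cells with stable M3 receptor; B-score is computed from the integrated fluorescence ratio over baseline after carbachol; higher B-score means a larger calcium signal and so more RGS4 inhibition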
Target sequence (P49798 whole entry, looked up): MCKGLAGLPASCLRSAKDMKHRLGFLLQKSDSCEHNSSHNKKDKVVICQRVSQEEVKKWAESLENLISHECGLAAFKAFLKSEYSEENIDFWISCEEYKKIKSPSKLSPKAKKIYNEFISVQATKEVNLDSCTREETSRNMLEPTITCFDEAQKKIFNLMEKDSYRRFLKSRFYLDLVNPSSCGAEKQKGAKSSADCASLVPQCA
MrgX1 ag – human MrgX1 receptor agonism, primary screen; 310,000 tested, 0.44% active; B-score at 10 µM; MrgX1-HEK293 cells, Fluo-4 calcium fluorescence, agonist mode; hits give high values;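 active = calcium response B-score plate-corrected fluorescence ratio at least 3 library SD, with starting fluorescence B-score inside 5 SD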
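Test system: Stable human MrgX1 HEK293 cell line | Schedule: Overnight plating before 1 h dye loading | Read-out basis: Baseline-normalised fluorescence change ratio, B-scored | Detection: Kinetic calcium dye fluorescence, Fluo-4 NW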
Hep lipid drop – hepatic lipid droplet formation modulation. AML12 mouse hepatocytes, oleate lipid droplets, BODIPY imaging. inhibition, % at 6.5 µM. 240,000 tested, 0.4% active. AID 1656;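 active = lipid droplet intensity inhibited by at least 50%, with more than 500 cells counted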
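Test system: AML12 hepatocytes (mouse); reagent: oleate loading, 100 µM; dosing: one dose, 6.5 µM compound; incubation: overnight exposure; signal: fluorescence imaging, 20x objective, two fields per well; read-out basis: % inhibition of corrected integrated BODIPY droplet signal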
RGS4 act – RGS4 potentiation or activation; HEK293 M3R/inducible RGS4, carbachol calcium flux Fluo4; hits give low values; B-score at 10 µM; 310,000 tested, 0.92% active;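 active = B-score of the integrated calcium signal more than 4 SD below the library mean, with starting fluorescence not abnormally high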;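 also: negative B-score means reduced calcium response which marks RGS4 activation or potentiation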
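Detection: kinetic calcium fluorescence imaging with Fluo4-AM dye, 2 µM / Material: HEK293 cells with stable M3R and inducible RGS4 / Schedule: recording 10 s baseline at 1 Hz, 100 s post-agonist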
MrgX1 antag conf – human MrgX1 receptor antagonism, re-confirmation screen; shares compounds with MrgX1 antag; MrgX1-HEK293, BAM8-22 calcium flux, Fluo-4; hits give low values; remaining BAM8-22 calcium response % of control (hits give low values), % at 10 µM; 2,300 tested, 19% active; AID 602420;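 active = remaining agonist calcium response no higher than 100% minus 3 SD of agonist-only control wells, with starting fluorescence near control levels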;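 also: agonist BAM8-22 given at a near maximal EC90 to ECmax level; peak minus minimum fluorescence divided by baseline after agonist addition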
HEK293 Ca flux – MrgX1 antagonist counter-screen hit in parental HEK293 cells; shares compounds with MrgX1 antag; Fluo-4 calcium fluorescence, FDSS; fluorescence ratio F(max-min)/F0 at 10 µM; 4,000 tested, 2% active; AID 624111;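 active = duplicate-averaged calcium fluorescence ratio at least three times the standard deviation of buffer wells, a nonspecific response in parental cells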
HEK293 Ca counter – activity in parental HEK293 cells without MrgX1; shares compounds with MrgX1 antag; parental HEK293 calcium flux, Fluo-4 fluorescence ratio; hits give high values; fluorescence ratio F(max-min)/F0 at 10 µM; 4,000 tested, 0.4% active; AID 624114;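 active = calcium fluorescence ratio, averaged over duplicates, at least 3 SD of the buffer-well ratio, meaning a nonspecific response in receptor-free cells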;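 also: untransfected parental HEK293 lacking MrgX1 used as counterscreen for MrgX1 allosteric activators; fluorescence change taken during the second addition on a kinetic imager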
HEK293 Ca cntr2 – counter-screen for MrgX1 activators: effect in parental HEK293 cells; shares compounds with MrgX1 antag; 4,000 tested, 8.7% active; fluorescence ratio F(max-min)/F0 at 10 µM; Fluo-4 calcium fluorescence (FDSS); hits give high values; AID 624115;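 active = calcium fluorescence ratio at least three times the spread of buffer wells, meaning a non-specific response in parental cells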
Active calls of the source: *; i = inactive; · = no result shown. An excerpt weighted towards active compounds, which were near 3.8% of everything screened.

SMILES | MrgX1 antag | MrgX1 allo act | RGS4 inh | MrgX1 ag | Hep lipid drop | RGS4 act | MrgX1 antag conf | HEK293 Ca flux | HEK293 Ca counter | HEK293 Ca cntr2
CC(C)CCn1c(N2CCc3ccccc3C2)nc2c1c(=O)[nH]c(=O)n2C | -5.03* | i | i | i | 29.8 | i | i | i | i | i
CCCNC(=O)C(NS(=O)(=O)c1cccc2nsnc12)c1ccccc1 (stereo not drawn) | -6.9* | i | i | i | · | i | i | i | i | i
CN(CC(=O)Nc1ccccc1C(F)(F)F)C(=O)c1cccc(-n2cccc2)c1 | i | i | i | i | · | i | · | · | · | ·
Cc1ccc(S(=O)(=O)N2CCOC2CNC(=O)C(=O)NCCN2CCOCC2)cc1 (stereo not drawn) | i | i | i | i | 1.0 | i | · | · | · | ·
CCc1cccc(CC)c1-n1c(SCC(=O)N2CCc3ccccc3C2)nnc1-c1cccnc1 | -7.82* | i | i | i | 3.7 | i | i | i | i | i
COc1ccc(CN2CCC(N3CC(C)OC(C)C3)CC2)c(OC)c1 (stereo not drawn) | -4.77* | i | i | i | 12.8 | i | i | i | i | i
CCSc1nsc(NC(=O)Nc2cccc(F)c2)n1 | -7.37* | i | i | i | -28.2 | i | 78.0%* | i | i | i
COC(=O)[C@@H](Cc1c[nH]c2ccccc12)NC(=O)CCC(=O)c1ccc(F)cc1 | i | i | i | i | -18.8 | i | · | · | · | ·
CCOC(=O)Cc1csc(NC(=O)c2csc(C)c2)n1 | i | i | i | i | -4.6 | i | · | · | · | ·
O=C(Nc1nc(-c2ccccc2)cs1)c1ccc2c(=O)n3c(nc2c1)CCCCC3 | -11.6* | i | i | i | -3.8 | i | 9.6%* | i | i | i
CC1CN(C(=O)c2cccc(Oc3ccccc3)c2)CC(C)O1 (stereo not drawn) | -4.67* | i | i | i | -9.6 | i | i | i | i | i
CS(=O)(=O)N1CCC(Oc2ccccc2C(=O)N2CCNC(=O)C2)CC1 | i | i | i | i | 11.1 | i | · | · | · | ·
CN(C)c1ccc(C(=O)Nc2cc(C(F)(F)F)ccc2-n2cncn2)cc1 | -10.7* | i | i | i | -3.1 | i | i | i | i | i
CC1(C)CC(=O)C(C(C2=C(O)CC(C)(C)CC2=O)c2ccc([N+](=O)[O-])cc2)C(=O)C1 (stereo not drawn) | i | i | i | i | 7.1 | i | · | · | · | ·
Cc1cccnc1CCNC(=O)c1ccc(OC2CCN(Cc3ccccn3)CC2)cc1 | -10* | i | i | i | 2.6 | i | i | i | i | i
COCCNC(=O)CSc1nnc(-c2ccccc2F)n1Cc1ccccc1 | i | i | i | i | -9.7 | i | · | · | · | ·
CC(C)Oc1ccc(CNC(=O)CCCN2C(=O)C(c3ccccc3)Oc3cccnc32)cc1 (stereo not drawn) | i | i | i | i | -2.5 | i | · | · | · | ·
O=C(O)c1ccc(-c2nc(-c3ccc(Cl)cc3Cl)cs2)cc1 | i | i | i | i | 4.4 | i | · | · | · | ·
C=CCNc1nc2c(c(=O)[nH]c(=O)n2C)n1CCCc1ccccc1 | i | i | i | i | · | i | · | · | · | ·
Cc1ccc(S(=O)(=O)/N=C(\CCl)N2CCOCC2)cc1 | i | i | i | i | -18.8 | i | · | · | · | ·
